Reference: ChEMBL document CHEMBL4689842, “EUbOPEN Chemogenomics Library wave 1” (2021)
Where “and” joins values, the source holds several entries; their conditions need not be identical. Equal values may be shown once.

System: HEK-293T
Assay: Multiplex assay against HEK293T;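 for Population Tubulin-Different-Phenotype (%): share of the cells with healthy nuclei that show this phenotype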
Assay type: toxicity, cell-based
Conditions: human
Procedure, shortened: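 Per cents of healthy-nucleus cells form the tubulin, mitochondrial-mass and membrane-permeability phenotype values. Live cells were stained at seeding with Hoechst33342, BioTracker Green Microtubule Cytoskeleton Dye, MitoTracker Red and Annexin V Alexa Fluor 680. After compound addition they were imaged on a CQ1 microscope at 37°C and 5% CO2, and CellPathfinder machine-learning gating split them into Hoechst high-intensity objects or normal cells, normal cells into healthy, pyknosed or fragmented nuclei, and pyknosed cells into mitotic or apoptotic.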

[1] = 12 h, 1 µM, compound concentration 1 uM, replicate 1
[2] = 12 h, 1 µM, compound concentration 1 uM, replicate 2
[3] = 12 h, 10 µM, compound concentration 10 uM, replicate 1
[4] = 12 h, 10 µM, compound concentration 10 uM, replicate 2
[5] = 24 h, 1 µM, compound concentration 1 uM, replicate 1
[6] = 24 h, 1 µM, compound concentration 1 uM, replicate 2
[7] = 24 h, 10 µM, compound concentration 10 uM, replicate 1
[8] = 24 h, 10 µM, compound concentration 10 uM, replicate 2
[9] = 48 h, 1 µM, compound concentration 1 uM, replicate 1
[10] = 48 h, 1 µM, compound concentration 1 uM, replicate 2
[11] = 48 h, 10 µM, compound concentration 10 uM, replicate 1
[12] = 48 h, 10 µM, compound concentration 10 uM, replicate 2

## CC(C)(C)NC[C@H](O)COc1nsnc1N1CCOCC1 [TIMOLOL]
[1]
  Population Apoptotic (%): 47%
  Population Fragmented Nuclei (%): 10%
  Population Healthy Nuclei (%): 39%
  Population Hoechst High Intensity Objects (%): 14%
  Population Membrane Permeable-Phenotype (%): 4%
  Population Mitochondria Different-Phenotype (%): 77%
  Population Mitotic Cells (%): 52%
  Population Normal (%): 85%
  Population Pyknosed Nuclei (%): 50%
  Population Tubulin-Different-Phenotype (%): 36%
  Total Cell Count: 281
[2]
  Population Apoptotic (%): 12%
  Population Fragmented Nuclei (%): 5%
  Population Healthy Nuclei (%): 48%
  Population Hoechst High Intensity Objects (%): 3%
  Population Membrane Permeable-Phenotype (%): 8%
  Population Mitochondria Different-Phenotype (%): 19%
  Population Mitotic Cells (%): 87%
  Population Normal (%): 96%
  Population Pyknosed Nuclei (%): 45%
  Population Tubulin-Different-Phenotype (%): 22%
  Total Cell Count: 280
[3]
  Population Apoptotic (%): 55%
  Population Fragmented Nuclei (%): 9%
  Population Healthy Nuclei (%): 40%
  Population Hoechst High Intensity Objects (%): 13%
  Population Membrane Permeable-Phenotype (%): 2%
  Population Mitochondria Different-Phenotype (%): 87%
  Population Mitotic Cells (%): 44%
  Population Normal (%): 86%
  Population Pyknosed Nuclei (%): 49%
  Population Tubulin-Different-Phenotype (%): 53%
  Total Cell Count: 293
[4]
  Population Apoptotic (%): 8%
  Population Fragmented Nuclei (%): 3%
  Population Healthy Nuclei (%): 50%
  Population Hoechst High Intensity Objects (%): 3%
  Population Membrane Permeable-Phenotype (%): 4%
  Population Mitochondria Different-Phenotype (%): 23%
  Population Mitotic Cells (%): 91%
  Population Normal (%): 96%
  Population Pyknosed Nuclei (%): 46%
  Population Tubulin-Different-Phenotype (%): 17%
  Total Cell Count: 261
[5]
  Population Apoptotic (%): 49%
  Population Fragmented Nuclei (%): 8%
  Population Healthy Nuclei (%): 43%
  Population Hoechst High Intensity Objects (%): 12%
  Population Membrane Permeable-Phenotype (%): 1%
  Population Mitochondria Different-Phenotype (%): 58%
  Population Mitotic Cells (%): 50%
  Population Normal (%): 87%
  Population Pyknosed Nuclei (%): 47%
  Population Tubulin-Different-Phenotype (%): 41%
  Total Cell Count: 293
[6]
  Population Apoptotic (%): 8%
  Population Fragmented Nuclei (%): 7%
  Population Healthy Nuclei (%): 67%
  Population Hoechst High Intensity Objects (%): 1%
  Population Membrane Permeable-Phenotype (%): 11%
  Population Mitochondria Different-Phenotype (%): 12%
  Population Mitotic Cells (%): 91%
  Population Normal (%): 98%
  Population Pyknosed Nuclei (%): 24%
  Population Tubulin-Different-Phenotype (%): 30%
  Total Cell Count: 363
[7]
  Population Apoptotic (%): 44%
  Population Fragmented Nuclei (%): 6%
  Population Healthy Nuclei (%): 57%
  Population Hoechst High Intensity Objects (%): 12%
  Population Membrane Permeable-Phenotype (%): 2%
  Population Mitochondria Different-Phenotype (%): 70%
  Population Mitotic Cells (%): 55%
  Population Normal (%): 87%
  Population Pyknosed Nuclei (%): 35%
  Population Tubulin-Different-Phenotype (%): 40%
  Total Cell Count: 360
[8]
  Population Apoptotic (%): 8%
  Population Fragmented Nuclei (%): 3%
  Population Healthy Nuclei (%): 71%
  Population Hoechst High Intensity Objects (%): 3%
  Population Membrane Permeable-Phenotype (%): 4%
  Population Mitochondria Different-Phenotype (%): 17%
  Population Mitotic Cells (%): 91%
  Population Normal (%): 96%
  Population Pyknosed Nuclei (%): 24%
  Population Tubulin-Different-Phenotype (%): 18%
  Total Cell Count: 355
[9]
  Population Apoptotic (%): 52%
  Population Fragmented Nuclei (%): 18%
  Population Healthy Nuclei (%): 46%
  Population Hoechst High Intensity Objects (%): 10%
  Population Membrane Permeable-Phenotype (%): 6%
  Population Mitochondria Different-Phenotype (%): 23%
  Population Mitotic Cells (%): 47%
  Population Normal (%): 89%
  Population Pyknosed Nuclei (%): 34%
  Population Tubulin-Different-Phenotype (%): 33%
  Total Cell Count: 373
[10]
  Population Apoptotic (%): 16%
  Population Fragmented Nuclei (%): 5%
  Population Healthy Nuclei (%): 82%
  Population Hoechst High Intensity Objects (%): 2%
  Population Mitochondria Different-Phenotype (%): 3%
  Population Mitotic Cells (%): 83%
  Population Normal (%): 97%
  Population Pyknosed Nuclei (%): 12%
  Population Tubulin-Different-Phenotype (%): 25%
  Total Cell Count: 733
[11]
  Population Apoptotic (%): 42%
  Population Fragmented Nuclei (%): 12%
  Population Healthy Nuclei (%): 65%
  Population Hoechst High Intensity Objects (%): 5%
  Population Membrane Permeable-Phenotype (%): 0%
  Population Mitochondria Different-Phenotype (%): 23%
  Population Mitotic Cells (%): 57%
  Population Normal (%): 94%
  Population Pyknosed Nuclei (%): 22%
  Population Tubulin-Different-Phenotype (%): 20%
  Total Cell Count: 545
[12]
  Population Apoptotic (%): 6%
  Population Fragmented Nuclei (%): 7%
  Population Healthy Nuclei (%): 85%
  Population Hoechst High Intensity Objects (%): 2%
  Population Membrane Permeable-Phenotype (%): 2%
  Population Mitochondria Different-Phenotype (%): 4%
  Population Mitotic Cells (%): 93%
  Population Normal (%): 97%
  Population Pyknosed Nuclei (%): 7%
  Population Tubulin-Different-Phenotype (%): 17%
  Total Cell Count: 660

## CCC1=C[C@@H]2C[N@](C1)Cc1c([nH]c3ccccc13)[C@@](C(=O)OC)(c1cc3c(cc1OC)N(C)[C@H]1[C@@](O)(C(=O)OC)[C@H](OC(C)=O)[C@]4(CC)C=CCN5CC[C@]31[C@@H]54)C2.O=C(O)C(O)C(O)C(=O)O.O=C(O)C(O)C(O)C(=O)O [VINORELBINE TARTRATE]
[1]
  Population Apoptotic (%): 25% and 14%
  Population Fragmented Nuclei (%): 25% and 16%
  Population Healthy Nuclei (%): 32% and 48%
  Population Hoechst High Intensity Objects (%): 18% and 15%
  Population Mitochondria Different-Phenotype (%): 18% and 9%
  Population Mitotic Cells (%): 75% and 85%
  Population Normal (%): 81% and 84%
  Population Pyknosed Nuclei (%): 41% and 35%
  Total Cell Count: 502 and 565
[2]
  Population Apoptotic (%): 17% and 8%
  Population Fragmented Nuclei (%): 3% and 4%
  Population Healthy Nuclei (%): 57% and 63%
  Population Hoechst High Intensity Objects (%): 4% and 3%
  Population Membrane Permeable-Phenotype (%): 12% and 0%
  Population Mitochondria Different-Phenotype (%): 27% and 14%
  Population Mitotic Cells (%): 83% and 91%
  Population Normal (%): 95% and 96%
  Population Pyknosed Nuclei (%): 38% and 31%
  Total Cell Count: 945 and 1247
[3]
  Population Apoptotic (%): 31% and 19%
  Population Fragmented Nuclei (%): 29% and 13%
  Population Healthy Nuclei (%): 22% and 49%
  Population Hoechst High Intensity Objects (%): 19% and 15%
  Population Mitochondria Different-Phenotype (%): 13% and 9%
  Population Mitotic Cells (%): 68% and 80%
  Population Normal (%): 80% and 84%
  Population Pyknosed Nuclei (%): 48% and 37%
  Total Cell Count: 499 and 592
[4]
  Population Apoptotic (%): 13% and 7%
  Population Fragmented Nuclei (%): 3%
  Population Healthy Nuclei (%): 54% and 62%
  Population Hoechst High Intensity Objects (%): 2%
  Population Membrane Permeable-Phenotype (%): 10% and 0%
  Population Mitochondria Different-Phenotype (%): 22% and 16%
  Population Mitotic Cells (%): 86% and 92%
  Population Normal (%): 97%
  Population Pyknosed Nuclei (%): 41% and 33%
  Total Cell Count: 964 and 1090
[5]
  Population Apoptotic (%): 13% and 28%
  Population Fragmented Nuclei (%): 15% and 27%
  Population Healthy Nuclei (%): 47% and 33%
  Population Hoechst High Intensity Objects (%): 12% and 20%
  Population Membrane Permeable-Phenotype (%): 0% and 13%
  Population Mitotic Cells (%): 86% and 71%
  Population Normal (%): 87% and 79%
  Population Pyknosed Nuclei (%): 36% and 38%
  Total Cell Count: 530 and 459
[6]
  Population Apoptotic (%): 14% and 8%
  Population Fragmented Nuclei (%): 7% and 9%
  Population Healthy Nuclei (%): 36% and 69%
  Population Hoechst High Intensity Objects (%): 6% and 3%
  Population Membrane Permeable-Phenotype (%): 8%
  Population Mitochondria Different-Phenotype (%): 28%
  Population Mitotic Cells (%): 85% and 91%
  Population Normal (%): 93% and 96%
  Population Pyknosed Nuclei (%): 55% and 21%
  Total Cell Count: 914 and 1303
[7]
  Population Apoptotic (%): 20% and 38%
  Population Fragmented Nuclei (%): 16% and 29%
  Population Healthy Nuclei (%): 45% and 26%
  Population Hoechst High Intensity Objects (%): 9% and 20%
  Population Mitochondria Different-Phenotype (%): 10% and 13%
  Population Mitotic Cells (%): 79% and 61%
  Population Normal (%): 90% and 79%
  Population Pyknosed Nuclei (%): 37% and 44%
  Total Cell Count: 529 and 482
[8]
  Population Apoptotic (%): 11% and 5%
  Population Fragmented Nuclei (%): 3% and 6%
  Population Healthy Nuclei (%): 37% and 72%
  Population Hoechst High Intensity Objects (%): 3% and 2%
  Population Membrane Permeable-Phenotype (%): 9% and 0%
  Population Mitotic Cells (%): 88% and 94%
  Population Normal (%): 96% and 97%
  Population Pyknosed Nuclei (%): 58% and 21%
  Total Cell Count: 920 and 1144
